“Also recorded” adds a separate entry of the source.
Legend:
[1] = tested on: YU2, HXBc2 and HX(YU2 V3) gp120 glycoproteins; assay: Direct binding of 3H-labeled BMS-806 to gp120 variants; parameters: species or system HIV-1; details: all three gp120 glycoproteins
[2] = tested on: viruses with Glu 429 replaced with a lysine residue; assay: Enhancement of infection of Cf2Th-CCR5 cells, Glu 429 to lysine virus; type: cell-based, HIV-1; details: Glu 429 replaced with lysine
D368A mutant viruses = assay: Enhancement of infection of Cf2Th-CCR5 cells, D368A virus; type: cell-based, HIV-1; details: CD4−CCR5+ target cells; D368A envelope glycoproteins
[3] = tested on: viruses with the S375W mutant envelope glycoproteins; assay: Enhancement of infection of Cf2Th-CCR5 cells, S375W virus; type: cell-based, HIV-1
[4] = tested on: viruses with an alanine residue substituted for Glu 429; assay: Enhancement of infection of Cf2Th-CCR5 cells, Glu 429 to alanine virus; type: cell-based, HIV-1; details: Glu 429 replaced with alanine
[5] = tested on: recombinant HIV-1 with the wild-type HIV-1YU2 envelope glycoproteins; assay: Enhancement of infection of CD4-negative Cf2Th-CCR5 cells, w.t. YU2 virus; type: cell-based
[6] = tested on: viruses with the KB9 envelope glycoproteins; assay: Entry into CD4-negative Cf2Th-CXCR4 cells, KB9 virus; type: cell-based, HIV-1; details: data not shown
[7] = tested on: viruses with the w.t. YU2 envelope glycoproteins; assay: Inhibition of infection of Cf2Th-CD4/CCR5 cells, w.t. YU2 virus; type: cell-based, HIV-1; details: for IC50: read-out: 50% inhibitory concentration (IC50), Cf2Th-CD4/CCR5 cells, w.t. YU2 envelope glycoproteins
In short: (§1)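 Cf2Th-CD4/CCR5 cells were seeded at 6×10^3/well 24 h ahead. Luciferase viruses bearing YU2 Env (w.t. or S375A) or control A-MLV Env were premixed with test compound (1 to 100 μM) for 30 min at 37°C, then added to the cells for 48 h at 37°C. Luciferase was read after freeze-thaw lysis. Infection was expressed relative to no compound. IC50 is the mean ± SD of five independent experiments, each run in triplicate.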

[8] = tested on: viruses containing a chimeric HIV-1 envelope glycoprotein (HX(YU2 V3)); assay: Enhancement of infection of Cf2Th-CCR5 cells, HX; type: cell-based
[9] = target: gp120 core bound to the 17b antibody; assay: Thermodynamic cycle by isothermal titration calorimetry, gp120 core bound to 17b; type: binding, HIV-1
[10] = tested on: envelope glycoproteins of the laboratory-adapted CXCR4-using (X4) HIV-1 isolate, HXBc2; assay: Entry into CD4-negative Cf2Th-CXCR4 cells, HXBc2 virus; type: cell-based; details: data not shown
[11] = tested on: Viruses with the S375A envelope glycoproteins; assay: Inhibition of infection of Cf2Th-CD4/CCR5 cells, S375A virus; type: cell-based, HIV-1
In short: as §1

[12] = tested on: viruses with the S375A change; assay: Enhancement of infection of Cf2Th-CCR5 cells, S375A virus; type: cell-based, HIV-1; details: S375A envelope glycoproteins, compared with w.t.
HXBc2 gp120 = HXBc2 gp120 (Human immunodeficiency virus type 1 group M subtype B, UniProt P04578); assay: Direct binding of 3H-labeled NBD-556, HXBc2 gp120; parameters: species or system HIV-1
gp120 core-17b complex = assay: BIAcore analysis; type: binding, HIV-1; details: data not shown

Structure (SMILES): COc1ccnc2[nH]cc(C(=O)C(=O)N3CCN(C(=O)c4ccccc4)C[C@H]3C)c12 [BMS-806]
- direct binding of 3H-labeled BMS-806 (in words) [1]: similarly

Structure (SMILES): CC1(C)CC(NC(=O)C(=O)Nc2ccc(Br)cc2)CC(C)(C)N1 [NBD-557]
- activation of infection (in words) [2]: eliminated the activation of infection
- enhancement of infectivity (in words) (D368A mutant viruses): not enhanced
- enhancement of infection (in words) [3]: did not activate the entry
- virus-enhancing activity (in words) [4]: significantly diminished
- enhancement of HIV-1 entry/infection of CCR5+ cells (in words) [5]: comparably to NBD-556

Structure (SMILES): CC1(C)CC(NC(=O)C(=O)Nc2ccc(Cl)cc2)CC(C)(C)N1 [NBD-556]
- enhancement of entry (in words) [6]: did not enhance
- activation of infection (in words) [2]: eliminated the activation of infection
- IC50 [7]: 100 µM
- enhancement of infectivity (in words) (D368A mutant viruses): enhanced
- enhancement of infection (in words) [3]: not enhanced
- enhancement of infection (in words) [8]: dramatically enhanced infection
- Kd ([9]; gp120 core bound to the 17b antibody, isothermal titration calorimetry): 1.5 µM
- increase in affinity for the gp120 core bound to the 17b antibody ([9]; versus gp120 core alone): approximately 25 fold
- enhancement of entry (in words) [10]: not functionally enhanced
- IC50 [11]: 10 to 20 µM
- enhancement of infection (in words) [12]: greater enhancement
- virus-enhancing activity (in words) [4]: less disruptive
- direct binding of 3H-labeled NBD-556 (in words) (HXBc2 gp120): only moderately
- enhancement of HIV-1 entry/infection of CCR5+ cells (in words) [5]: significant enhancement
- Kd (gp120 core-17b complex): 6.6 µM

Structure (SMILES): CC1(C)CC(NC(=O)C(=O)Nc2ccc(Cl)c(F)c2)CC(C)(C)N1 [JRC-II-191]
- activation of infection (in words) [2]: eliminated the activation of infection
- IC50 [7]: 54 µM
- inhibition of HIV-1YU2 infection of cells expressing CD4 and CCR5 (in words) ([7]; specificity versus A-MLV envelope glycoproteins): specifically inhibited
- enhancement of infectivity (in words) (D368A mutant viruses): enhanced
- enhancement of infection (in words) [3]: did not activate the entry
- IC50 [11]: 10 to 20 µM
- virus-enhancing activity (in words) [4]: significantly diminished
- enhancement of HIV-1 entry/infection of CCR5+ cells (in words) [5]: most potent stimulation of HIV-1 infection; also recorded: activated HIV-1 infection

Source: article PMC2597202 (Structure (London, England : 1993), 2008)
